Test results taken from ChEMBL document CHEMBL3351353, “Molecular dynamics study-guided identification of cyclic amine structures as novel hydrophobic tail components of hPPARγ agonists” (Bioorg Med Chem Lett, 2014).
Converted amounts (≈) assume the structure as drawn.

test: Thermodynamic solubility of the compound in phosphate buffer at pH 7.2 to 7.4 at 1 mg after 48 hrs by shake flask method; type: physicochemical; conditions: read-out: Therm_solubility
How it was run: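 Shake-flask method: 1 mg of solid ground in an agate mortar, taken up in 1.0 mL of a 1:1 mixture of phosphate buffer (pH 7.2–7.4) and EtOH, shaken 48 h at 25 °C. An aliquot was filtered (0.45 µm), the filtrate diluted in CH₃CN and analysed by HPLC-UV at 254 nm. Concentration was calculated from a prior calibration curve and corrected for dilution.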

CCCOc1ccc(C[C@@H](Cc2ccccc2)C(=O)O)cc1CNC(=O)c1ccc(C23CC4CC(CC(C4)C2)C3)cc1 and CCCOc1ccc(C[C@@H](Cc2ccccc2)C(=O)O)cc1CNC(=O)c1ccc(N2C3CC4CC(C3)CC2C4)cc1 cannot be ordered by solubility thermodynamic at 48 h: less than 1 µg/mL for the first, less than 10 µg/mL for the second.

Going from CCCOc1ccc(C[C@@H](Cc2ccccc2)C(=O)O)cc1CNC(=O)c1ccc(N2CCCCC2)cc1 to CCCOc1ccc(C[C@@H](Cc2ccccc2)C(=O)O)cc1CNC(=O)c1ccc(N2CCCCCCC2)cc1, the solubility thermodynamic at 48 h falls from 10 µg/mL (≈ 19.4 µM) to less than 10 µg/mL.

CCCOc1ccc(C[C@@H](Cc2ccccc2)C(=O)O)cc1CNC(=O)c1ccc(N2CCCC(C)(C)C2)cc1 and CCCOc1ccc(C[C@@H](Cc2ccccc2)C(=O)O)cc1CNC(=O)c1ccc(N2CCC(C)(C)CC2)cc1 cannot be ordered by solubility thermodynamic at 48 h: less than 10 µg/mL for the first, less than 10 µg/mL for the second.

Compared with CCCOc1ccc(C[C@@H](Cc2ccccc2)C(=O)O)cc1CNC(=O)c1ccc(N2CC(C)(C)CC(C)(C)C2)cc1, CCCOc1ccc(C[C@@H](Cc2ccccc2)C(=O)O)cc1CNC(=O)c1ccc(N2CC3CCC(C3)C2)cc1 is higher in solubility thermodynamic at 48 h: less than 10 µg/mL for the first, 10 µg/mL (≈ 18.5 µM) for the second.

Compared with CCCOc1ccc(C[C@@H](Cc2ccccc2)C(=O)O)cc1CNC(=O)c1ccc(N2C3CCCC2CC3)cc1, CCCOc1ccc(C[C@@H](Cc2ccccc2)C(=O)O)cc1CNC(=O)c1ccc(N2C3CCCC2CCC3)cc1 is lower in solubility thermodynamic at 48 h: 10 µg/mL (≈ 18.5 µM) for the first, less than 10 µg/mL for the second.
